96 compounds from ChEMBL document CHEMBL4513216, “Probing the Open Global Health Chemical Diversity Library for Multistage-Active Starting Points for Next-Generation Antimalarials” (ACS Infect Dis, 2020) can be followed below.

The series is described as follows: Toxicity liver stage against HepG2, at 10uM. It is filed as cell-based. Also on record: test concentration 10 uM, cell line HepG2-A16-CD81EGFP. The note with it: human, HepG2-A16-CD81EGFP cells; read-out: INHIBITION
Put shortly: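 Uninfected HepG2-A16-CD81EGFP cells, 3 × 10^3 per well, 1536-well, plated on prespotted compound at 10 μM final, parasite-free screening media added to match infected plates; puromycin 10 μM positive, DMSO 0.5% negative; run in parallel with 48 h PbLuc assay at 37 °C, 5% CO2; viability by CellTiter-Glo luminescence, normalized to controls.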
Consider `CC(=O)N1[C@H](Cn2cncn2)C[C@@H]2CN(Cc3cccnc3)CC[C@@H]21`, for which the cytotoxicity at 10 µM was 3.16%.
For the compound `CCN(Cc1noc(CC(C)C)n1)Cc1ccccc1Cl`, the cytotoxicity at 10 µM is -50.6%.
The same measure for `CN(Cc1ccccc1C#N)C1CCN(CCc2ccccn2)CC1`: -6.55%.
Under `N#Cc1ccc(CNc2ncc(C#N)cc2Cl)cc1` stands 17.7%; under `COCCNc1ncnc2c1CCN(C(=O)CC1CCC(=O)N1)CC2` (stereo unspecified), 1.15%; under `CCc1ccccc1OCCN(C)C(=O)CN1CCCC1`, -50.4%.
The same measure for `Cc1cnc(N2CCC3(CCC(C(=O)NC(C)C)C3)CC2)nc1` (stereo unspecified): -0.603%; for `CCC1=N[C@@]2(CC[C@@H]3CN(C(=O)Nc4ccccc4)C[C@@H]32)C(=O)N1CC`: 2.93%; for `O=C(CN(C1=NCCCC1)c1ccccc1)c1ccc(OC(F)F)cc1`: 2.88%.
Regarding `O=C(c1ccco1)N1CCC2(CCC(=O)N2Cc2ccccc2)CC1`, the cytotoxicity at 10 µM is 7.59%.
Under `Cc1ncccc1O[C@H]1CCN(C(=O)c2cccs2)CC[C@@H]1O` stands 0.719%; under `Cc1c[nH]c(CN(C)C(C(=O)O)c2c(F)cccc2OC(C)C)n1` (stereo unspecified), -50.6%; under `COc1ccc(CCNc2cc(-c3nc(C)no3)ccn2)cc1OC`, 3.39%.
Under `CC(=O)Cn1nc(-c2ccccc2F)ccc1=O` stands 0.477%.
In the case of `COC1CCN(CCNC(=O)C2CCCCC2)CC1`, the cytotoxicity at 10 µM was 0.545%.
The same measure for `CC(=O)NCC1CCN(C(=O)c2c[nH]c3cc(Cl)ccc23)CC1`: 7.07%; for `O=C(C1CCCCC1)N1CCC(c2n[nH]c3nccnc23)CC1`: 4.05%; for `CC(C)(C)NC(=O)CN1CCCN(c2ccc(C#N)cn2)CC1`: -4.31%.
Under `COCCn1cc(NCc2cn(C)nc2-c2ccncc2)cn1` stands 2.03%; under `COc1cc(C)nc(N2CCN(C(=O)CCc3nccs3)CC2)n1`, -15.8%; under `Cc1nc(C2(O)CCCNCC2)sc1CCOc1ccc(F)cc1` (stereo unspecified), -15.8%.
The same measure for `COc1ncccc1CN1CCC2(CC1)CC(OCC1CC1)CO2` (stereo unspecified): 4.33%; for `CC(C(=O)N1CCOCC1)N1CCc2cncnc2C1` (stereo unspecified): -5.05%.
For the compound `CCCSc1ncccc1C(=O)NCc1ccc(N(C)C)cc1`, the cytotoxicity at 10 µM worked out at 8.07%.
The same measure for `CC(O)c1cn(CC2CCN(C(=O)CN3CCCC3=O)CC2)nn1` (stereo unspecified): 2.31%.
Take `CC1(C)CN(CCC(=O)NCc2cccc(Cl)c2)CC[C@]1(C)O`: the cytotoxicity at 10 µM is -3.45%.
Under `Cc1nc(C2CCCN2Cc2ccn(C)c(=O)c2)no1` (stereo unspecified) stands -12.9%; under `Cc1cncc(C2CCCN(C(=O)c3scnc3C)C2)n1` (stereo unspecified), -2.19%.
Under `COCC1CN(C(=O)Nc2cc(-n3cccc3)ccc2F)CCO1` (stereo unspecified) stands 3.61%; under `COc1ncccc1CN1CCc2[nH]nc(C(=O)N(C)C)c2C1`, 1.55%.
The same measure for `C[C@@H]1CN(c2cc(N3CCC(O)CC3)ncn2)C[C@@]1(O)C1CCC1`: -5.73%.
For the compound `Nc1nccnc1CC1CCCN(Cc2ccnc3ccccc23)C1` (stereo unspecified), the cytotoxicity at 10 µM is 24.7%.
`COc1cccc(Cl)c1C(C(=O)O)N(C)Cc1c(C)n[nH]c1C` (stereo unspecified): the cytotoxicity at 10 µM was -1.89%.
The same measure for `Cn1ccnc1CN1CCN(Cc2ccc(C#N)cc2F)CC1`: -13.2%; for `CC(O)CCN(C)C(=O)Nc1cccc(F)c1` (stereo unspecified): -6.16%; for `Cc1ccn2ncc(C(=O)N3CCCC(n4nc(C)nc4C)C3)c2n1` (stereo unspecified): -13.6%.
Consider `N#Cc1ccccc1CN1CCC2(CC1)CC(c1ccccc1)C(=O)N2` (stereo unspecified), for which the cytotoxicity at 10 µM was -44.8%.
Under `CC1CCc2nc(O)c(C(=O)NCCN(C)C)cc2C1` (stereo unspecified) stands -13.8%; under `CC(SCC(=O)N(C)CC(=O)NC1CC1)c1cc(F)ccc1F` (stereo unspecified), 8.13%.
Under `Cc1cc(NC(=O)CN(C)CC2CCCN2c2cccnn2)n(C)n1` (stereo unspecified) stands 7.85%.
For the compound `CCC(=O)Nc1nnc2n(Cc3cccc(OC)c3)[nH]c(C)c1-2`, the cytotoxicity at 10 µM is -9.24%.
For `O=C(C1CC1)N1C[C@H]2CCCN(S(=O)(=O)c3cccc(F)c3)[C@H]2C1`, the cytotoxicity at 10 µM amounted to 5.11%.
In the case of `CS(=O)(=O)N1CC2(CCN(c3nccs3)CC2)c2ccccc21`, the cytotoxicity at 10 µM amounted to 0.933%.
The same measure for `Cn1ccnc1C(=O)N[C@@H]1CN(CC2CCOCC2)[C@@H]2CCCO[C@@H]21`: -97.8%.
The same measure for `O=S(=O)(NCC1CCN(c2cnccn2)CC1)C1CC1`: 11.3%; for `CCn1c(C)cc(C(=O)NCc2ccc(CS(C)(=O)=O)cc2)c1C`: -16.9%.
Consider `CC(C)(NCC(=O)NCCC#N)c1ccc2c(c1)OCCO2`, for which the cytotoxicity at 10 µM was -4.03%.
The same measure for `N#Cc1ccc(CN2C(=O)c3ccccc3CS2(=O)=O)c(F)c1`: -0.639%; for `CNc1snc(C)c1C(=O)N1CCCC(n2cccn2)C1` (stereo unspecified): -3.81%; for `Cn1cc(C2=NOC(C(=O)NC3(c4ccccc4)CCCC3)C2)cn1` (stereo unspecified): -0.34%.
For the compound `COC(=O)c1ccc2c(-c3ccnc(NCCO)n3)c[nH]c2c1`, the cytotoxicity at 10 µM is -12.8%.
The same measure for `CCn1ccnc1CN1CCCN(C(=O)c2scnc2C)CC1`: -7.77%; for `Clc1ccccc1OC1CCN(CC2CCOC2)CC1` (stereo unspecified): -9.85%.
The same measure for `Cc1ccc(OCCNc2cccc(C(=O)N3CCOCC3)c2)cc1`: 4.14%.
The same measure for `CCS(=O)(=O)NC(CCSC)C(=O)Nc1ccc(C)cc1C` (stereo unspecified): -8.9%.
For the compound `Cc1noc(-c2cnc(NC3CC3)nc2-c2ccco2)c1C`, the cytotoxicity at 10 µM came to 6.38%.
`CN(CC(=O)N(C)C(c1ccc(Cl)cc1)c1cccnc1)C1CC1` (stereo unspecified): the cytotoxicity at 10 µM amounted to 10.9%.
`CCOc1ccccc1CC(=O)N1C[C@@H](C(=O)O)[C@H](C2CC2)C1`: the cytotoxicity at 10 µM amounted to 1.12%.
For the compound `O=C(CNc1ccc(OC2CCOC2)cc1)NCc1ccc(F)cc1` (stereo unspecified), the cytotoxicity at 10 µM was determined as 3.4%.
Consider `CC(CN1CCOCC1)NC(=O)c1cc(Cl)c2c(c1)OCO2` (stereo unspecified), for which the cytotoxicity at 10 µM was -2.35%.
`CCc1cc(NCCN2CCNC2=O)n2nc(C)c(C)c2n1`: the cytotoxicity at 10 µM was -5.81%.
Under `Cc1ccc2cc(CN(C)Cc3nccs3)c(=O)[nH]c2c1` stands 2.91%.
As for `CS(=O)(=O)NCC1CCCN(C(=O)c2ccco2)C1` (stereo unspecified), the cytotoxicity at 10 µM was -19.3%.
The same measure for `O=C1Nc2ccccc2CC12CCCN2Cc1ccc(C(F)(F)F)cc1` (stereo unspecified): 30.2%; for `COc1ccccc1CC(=O)N1CCC(NCc2ccccn2)CC1`: -11.5%; for `COc1ccc(-n2ncc(C(C)NC3CCOCC3)c2C)cc1` (stereo unspecified): 2.77%.
In the case of `Cc1nc(CN2CCO[C@@H]3CN(C(=O)CN(C)C)CC[C@@H]3C2)cs1`, the cytotoxicity at 10 µM was -0.587%.
Turning to `CCc1ccc(S(=O)(=O)Nc2cc(OC)c(OC)cc2C(=O)O)s1`, the cytotoxicity at 10 µM was -7.22%.
Consider `CCN(CC)CCN(C)c1nc(-c2ccc(Cl)cc2)nc2c1CNC2`, for which the cytotoxicity at 10 µM was 1.78%.
For `CCCC(C)(O)c1cc(C(N)=O)no1` (stereo unspecified), the cytotoxicity at 10 µM is -5.4%.
Under `CCn1ncnc1CN1CCc2[nH]cnc2C1c1ccccn1` (stereo unspecified) stands -9.38%.
Consider `CCCS(=O)(=O)N1CCc2nc(N3CCOCC3)nc(N(C)C)c2C1`, for which the cytotoxicity at 10 µM was determined as 15.5%.
Take `CN(Cc1cccnc1)C[C@H]1OC[C@@H]2CCN(c3ncccn3)C[C@@H]21`: the cytotoxicity at 10 µM is -108%.
`COCC(=O)N[C@H](C)c1onc(-c2ccc(Cl)cc2)c1C(=O)O`: the cytotoxicity at 10 µM was -5.61%.
The same measure for `CC(C)c1nc(CN2CCN(C(C)c3nc(C4CC4)no3)CC2)no1` (stereo unspecified): 6.54%.
For `COc1cccc(CN2CCCC2c2cncc(Nc3nncs3)n2)c1` (stereo unspecified), the cytotoxicity at 10 µM was found to be 4.73%.
For `CCCS(=O)(=O)c1ccc(N2CCN(c3ccccn3)CC2)nn1`, the cytotoxicity at 10 µM was -82.5%.
The same measure for `Cn1cc(CN(Cc2cccc(-n3cccn3)c2)C2CC2)cn1`: -15.4%; for `CN(C)c1ncccc1CNC(=O)CCNc1ncccn1`: -2.22%.
Under `CC(=O)Nc1c(C)noc1C=Cc1ccc(S(=O)(=O)NC2CC2)cc1` stands 0.54%.
For the compound `CCOCCNC(=O)c1cccnc1Sc1cc(OC)ccc1OC`, the cytotoxicity at 10 µM was determined as 0.354%.
For the compound `Fc1ccc(-n2cccn2)c(CN2CCCCC2CCn2ccnc2)c1` (stereo unspecified), the cytotoxicity at 10 µM was -11.3%.
For the compound `COCC(=O)NC[C@H]1C[C@@H]2CCN1C[C@@H]2CN(C)c1ccccc1`, the cytotoxicity at 10 µM is -2.17%.
On to `Cc1c[nH]c(C2COCCN2C(=O)CCc2c(C)n[nH]c2C)n1` (stereo unspecified), for which the cytotoxicity at 10 µM was -0.615%.
The same measure for `CCC(=O)N1Cc2nnc(C3CCOCC3)n2C(Cc2c[nH]cn2)C1` (stereo unspecified): -11.2%.
The same measure for `CC(C)c1nccn1-c1cccc(C2CCCN2S(=O)(=O)N(C)C)n1` (stereo unspecified): 4.26%; for `Cc1csc(N2CCN(C(=O)CCn3cccn3)CC2)n1`: -9.41%; for `CCCc1nccn1-c1ccc(C(O)CN2CCOCC2)cc1` (stereo unspecified): 3.43%.
For the compound `CC(C)n1nc(Cn2cccc2)c2c1CN(C1CCOCC1)C2`, the cytotoxicity at 10 µM turned out to be 7.55%.
As for `Cc1ccc(CN2CC[C@H](c3nnc(COc4ccc(F)cc4)o3)C2)o1`, the cytotoxicity at 10 µM was found to be 5.2%.
Regarding `COc1cc(C(=O)N2Cc3cnc(C(C)(C)C)nc3C2)ccn1`, the cytotoxicity at 10 µM was found to be 2.03%.
The same measure for `Cc1noc(CN(C)C(=O)c2n[nH]c(N)c2-c2ccccc2)n1`: -2.14%; for `CCC(CC)CN1C[C@@H]2OCCN(Cc3cnn(C)c3)[C@@H]2C1`: -144%; for `Cc1nc(CN2CCCc3cc(OC(F)(F)F)ccc32)oc1C`: 0.889%.
As for `CCN(CC)CC(=O)N1CCCC1Cn1cccn1` (stereo unspecified), the cytotoxicity at 10 µM was -3.08%.
The same measure for `CCN1CCCC(O)(CNCc2ccc3c(c2)OCO3)C1` (stereo unspecified): 2.34%.
